The source of these data is ChEMBL document CHEMBL4229344 (Eur J Med Chem, 2018).

Structures are written as SMILES. The source made the active and inactive calls. No cut-off for these calls is given here.

Series [1] has as its target Fibroblast growth factor receptor 4 (Homo sapiens) (UniProt P22455). The series can be described thus: Binding affinity to wild-type human partial length FGFR4 (G402 to E713 residues) expressed in bacterial expression system assessed as residual binding level at 1 uM by Kinomescan method relative to control. Summed up:
(§1)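 Kinome-wide competition binding screen against a panel of 468 purified kinases/mutants, with the test compound at a single concentration of 1 μM. Read-out is the relative binding activity of each kinase in the presence of compound.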

Series [2] concerns the target Cyclin-dependent kinase 8 (Homo sapiens) (UniProt P49336). The series is described as follows: Binding affinity to wild-type human partial length CDK8 (M1 to T360 residues) expressed in bacterial expression system assessed as residual binding level at 1 uM by Kinomescan method relative to control.
Series [3] deals with Tyrosine-protein kinase Fyn (Homo sapiens) (UniProt P06241). The series is described as follows: Binding affinity to wild-type human partial length FYN (T243 to L534 residues) expressed in bacterial expression system assessed as residual binding level at 1 uM by Kinomescan method relative to control. The essentials: as §1
For series [4], the target named is Protein kinase C eta type (Homo sapiens) (UniProt P24723). The series is described as follows: Binding affinity to wild-type human partial length PRKCH (S324 to P683 residues) expressed in bacterial expression system assessed as residual binding level at 1 uM by Kinomescan method relative to control.
Series [5] deals with Serine/threonine-protein kinase MARK2 (Homo sapiens) (UniProt Q7KZI7). The series is described as follows: Binding affinity to wild-type human partial length MARK2 (M1 to R450 residues) expressed in bacterial expression system assessed as residual binding level at 1 uM by Kinomescan method relative to control. The essentials: as §1
Series [6] is described as follows: MRT (0 to t) in Sprague-Dawley rat at 10 mg/kg, po. Type of series: ADME, organism-based. As to conditions: in vivo.
In series [7] the target is Mitogen-activated protein kinase 6 (Homo sapiens) (UniProt Q16659). The series is described as follows: Binding affinity to wild-type human partial length ERK3 (M1 to P413 residues) expressed in bacterial expression system assessed as residual binding level at 1 uM by Kinomescan method relative to control. Summed up: as §1
The target in series [8] is T1, Platelet-derived growth factor receptor alpha (Homo sapiens, UniProt P16234). The series can be described thus: Binding affinity to wild-type human partial length PDGFRalpha (V575 to D1002 residues) expressed in mammalian expression system assessed as residual binding level at 1 uM by Kinomescan method relative to control. Summed up:
(§2)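 KINOMEscan competition binding against a panel of 468 purified kinases/mutants, compound tested at 1 μM; readout is relative binding activity versus control.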

Series [9] concerns the target Ephrin type-A receptor 2 (Homo sapiens) (UniProt P29317). The series can be described thus: Binding affinity to wild-type human partial length EPHA2 (T593 to V891 residues) expressed in bacterial expression system assessed as residual binding level at 1 uM by Kinomescan method relative to control.
Series [10] concerns the target Calcium/calmodulin-dependent protein kinase type IV (Homo sapiens) (UniProt Q16566). The series can be described thus: Binding affinity to wild-type human partial length CAMK4 (A22 to A322 residues) expressed in bacterial expression system assessed as residual binding level at 1 uM by Kinomescan method relative to control.
In series [11] the target is Phosphatidylinositol 4,5-bisphosphate 3-kinase catalytic subunit beta isoform (Homo sapiens) (UniProt P42338). The series is described as follows: Binding affinity to wild-type human partial length PIK3CB (P118 to S1070 residues) expressed in mammalian expression system assessed as residual binding level at 1 uM by Kinomescan method relative to control.
Series [12] concerns the target Activin receptor type-1-like (Homo sapiens) (UniProt P37023). The series is described as follows: Binding affinity to wild-type human ACVRL1 (L164 to Q503 residues) expressed in bacterial expression system assessed as residual binding level at 1 uM by Kinomescan method relative to control. Summed up: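 Single-concentration (1 μM) competition-binding screen run by KINOMEscan against a panel of 468 purified kinases and mutants. The read-out is the relative binding activity of the test compound to each kinase.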

The subject of a further series is EOL1. The series can be described thus: Antitumor activity against human EOL-1 cells xenografted in nu/nu mouse assessed as tumor growth inhibition at 50 mg/kg/day, ip. Type of series: functional. As to conditions: read-out: TGI. Summed up: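 Female nu/nu mice (6 weeks) given subcutaneous right-flank injection of 5 million EOL-1 cells in PBS/Matrigel 1:1. At 200–400 mm3 tumors, randomized to groups of 6 and dosed daily i.p. for 14 days at 25, 50 or 100 mg/kg/d in 0.5% methylcellulose/0.4% Tween80. Tumor volume = W²×L/2, measured daily.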
In general terms: A xenograft is tissue or cells of one species grown in another, often human tumour cells in immunodeficient mice.

In series [13] the target is T1, Platelet-derived growth factor receptor alpha. The series is described as follows: Inhibition of PDGFRalpha autophosphorylation at Y1018 residue in human EOL-1 cells up to 300 nM after 2 hrs by Western blot analysis. Type of series: cell-based. (In western blotting, separated proteins are transferred to a membrane and probed.)
In series [14] the target is Serine/threonine-protein kinase D1 (Homo sapiens) (UniProt Q15139). The series is described as follows: Binding affinity to wild-type human partial length PRKD1 (G551 to E870 residues) expressed in bacterial expression system assessed as residual binding level at 1 uM by Kinomescan method relative to control. Summed up:
as §2

Series [15] has as its target Homeodomain-interacting protein kinase 2 (Homo sapiens) (UniProt Q9H2X6). The series can be described thus: Binding affinity to wild-type human partial length HIPK2 (M153 to S564 residues) expressed in mammalian expression system assessed as residual binding level at 1 uM by Kinomescan method relative to control.
Series [16] deals with Protein kinase C delta type (Homo sapiens) (UniProt Q05655). The series is described as follows: Binding affinity to wild-type human partial length PRKCD (Q328 to D676 residues) expressed in bacterial expression system assessed as residual binding level at 1 uM by Kinomescan method relative to control. The essentials:
as §2

The test system of series [17] is Epidermal growth factor receptor (Homo sapiens), P00533 [L861Q]. The series can be described thus: Binding affinity to human partial length EGFR L861Q mutant (R669 to V1011 residues) expressed in bacterial expression system assessed as residual binding level at 1 uM by Kinomescan method relative to control. Summed up: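 Kinome-wide single-concentration binding screen (KINOMEscan) at 1 μM against a panel of 468 purified kinases and mutants. Read-out is relative binding of each kinase compared with control. Selectivity across the panel was summarised as an S(10) score.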

Series [18] addresses Serine/threonine-protein kinase PRP4 homolog (Homo sapiens) (UniProt Q13523). The series is described as follows: Binding affinity to wild-type human partial length PRP4 (D657 to I1007 residues) expressed in bacterial expression system assessed as residual binding level at 1 uM by Kinomescan method relative to control.
Series [19] deals with cAMP-dependent protein kinase catalytic subunit PRKX (Homo sapiens) (UniProt P51817). The series is described as follows: Binding affinity to wild-type human partial length PRKX (M1 to F358 residues) expressed in bacterial expression system assessed as residual binding level at 1 uM by Kinomescan method relative to control. The essentials:
as §2

The nature of series [20]: Tmax in Sprague-Dawley rat at 10 mg/kg, po. Type of series: ADME, organism-based. As to conditions: in vivo. The essentials:
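Male Sprague-Dawley rats, 6–8 weeks old and fasted overnight, dosed IV at 1 mg/kg or PO at 10 mg/kg. Formulation was 5% DMSO/40% PEG400/55% saline (1 mg/mL). Jugular blood collected on heparin from 1 min to 8 h (IV) or 5 min to 24 h (PO). Plasma separated by centrifugation at 2–8 °C and stored at −80 °C.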

Usually MRT last stands for a mean duration of stay, worked out from the concentration-time curve. What is called Tmax is the time at which the peak concentration occurs.

T1 sequence (P16234 whole entry, the tested form may be a part): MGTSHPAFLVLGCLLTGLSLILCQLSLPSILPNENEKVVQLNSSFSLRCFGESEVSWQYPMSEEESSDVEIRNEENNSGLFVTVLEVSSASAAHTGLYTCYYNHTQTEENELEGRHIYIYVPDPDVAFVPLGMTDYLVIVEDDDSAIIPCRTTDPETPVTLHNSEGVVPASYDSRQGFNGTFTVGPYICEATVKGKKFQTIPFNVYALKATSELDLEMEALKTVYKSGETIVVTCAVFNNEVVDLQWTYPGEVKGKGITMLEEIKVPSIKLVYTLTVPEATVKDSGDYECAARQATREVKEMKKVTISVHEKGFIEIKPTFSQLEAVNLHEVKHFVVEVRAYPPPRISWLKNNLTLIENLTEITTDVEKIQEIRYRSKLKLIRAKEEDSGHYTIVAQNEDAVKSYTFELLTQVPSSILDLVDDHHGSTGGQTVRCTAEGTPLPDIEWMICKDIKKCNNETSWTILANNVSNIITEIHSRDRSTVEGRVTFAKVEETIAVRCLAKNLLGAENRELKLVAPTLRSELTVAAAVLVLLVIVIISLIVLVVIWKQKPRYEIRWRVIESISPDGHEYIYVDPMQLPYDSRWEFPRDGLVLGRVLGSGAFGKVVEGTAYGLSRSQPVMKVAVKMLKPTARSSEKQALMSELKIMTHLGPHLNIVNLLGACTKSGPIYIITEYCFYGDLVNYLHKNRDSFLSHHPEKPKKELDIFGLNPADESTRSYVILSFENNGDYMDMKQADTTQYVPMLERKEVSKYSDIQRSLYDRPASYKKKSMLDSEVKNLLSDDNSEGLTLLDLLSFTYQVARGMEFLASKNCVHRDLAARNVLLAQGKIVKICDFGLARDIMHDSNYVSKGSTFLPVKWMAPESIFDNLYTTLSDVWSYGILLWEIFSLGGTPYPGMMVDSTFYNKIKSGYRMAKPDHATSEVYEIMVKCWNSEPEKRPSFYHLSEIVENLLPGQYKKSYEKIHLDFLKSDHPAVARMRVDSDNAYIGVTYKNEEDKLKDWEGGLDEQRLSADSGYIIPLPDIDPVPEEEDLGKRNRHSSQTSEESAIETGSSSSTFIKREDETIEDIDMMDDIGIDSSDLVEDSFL
Chain of Ephrin type-A receptor 2 (Homo sapiens) (P29317 whole entry, the tested form may be a part): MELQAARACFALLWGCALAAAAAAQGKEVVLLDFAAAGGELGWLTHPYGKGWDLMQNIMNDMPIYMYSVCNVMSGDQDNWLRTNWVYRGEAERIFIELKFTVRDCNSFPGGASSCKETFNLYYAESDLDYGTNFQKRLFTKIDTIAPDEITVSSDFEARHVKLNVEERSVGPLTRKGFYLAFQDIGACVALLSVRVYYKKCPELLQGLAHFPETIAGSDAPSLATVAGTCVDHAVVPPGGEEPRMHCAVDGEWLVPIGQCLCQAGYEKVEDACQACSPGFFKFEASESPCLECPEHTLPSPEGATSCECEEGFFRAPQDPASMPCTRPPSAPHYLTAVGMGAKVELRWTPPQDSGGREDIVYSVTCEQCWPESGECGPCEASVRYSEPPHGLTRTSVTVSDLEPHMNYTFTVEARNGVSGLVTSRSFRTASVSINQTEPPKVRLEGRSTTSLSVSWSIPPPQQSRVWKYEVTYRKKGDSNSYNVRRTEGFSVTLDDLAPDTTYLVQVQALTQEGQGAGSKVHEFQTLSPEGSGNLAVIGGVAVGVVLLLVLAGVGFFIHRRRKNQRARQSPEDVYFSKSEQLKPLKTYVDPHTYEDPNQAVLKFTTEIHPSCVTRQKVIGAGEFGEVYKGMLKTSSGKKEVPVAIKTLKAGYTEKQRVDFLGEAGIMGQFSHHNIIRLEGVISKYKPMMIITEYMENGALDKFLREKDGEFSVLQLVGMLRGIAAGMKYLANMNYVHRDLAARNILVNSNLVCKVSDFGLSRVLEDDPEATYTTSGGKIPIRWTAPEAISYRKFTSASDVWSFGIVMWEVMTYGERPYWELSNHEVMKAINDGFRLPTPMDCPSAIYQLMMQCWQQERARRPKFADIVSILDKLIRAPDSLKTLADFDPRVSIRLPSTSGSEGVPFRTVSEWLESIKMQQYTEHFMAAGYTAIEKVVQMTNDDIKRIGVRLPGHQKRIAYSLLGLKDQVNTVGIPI
Chain of Serine/threonine-protein kinase D1 (Homo sapiens) (Q15139 whole entry, the tested form may be a part): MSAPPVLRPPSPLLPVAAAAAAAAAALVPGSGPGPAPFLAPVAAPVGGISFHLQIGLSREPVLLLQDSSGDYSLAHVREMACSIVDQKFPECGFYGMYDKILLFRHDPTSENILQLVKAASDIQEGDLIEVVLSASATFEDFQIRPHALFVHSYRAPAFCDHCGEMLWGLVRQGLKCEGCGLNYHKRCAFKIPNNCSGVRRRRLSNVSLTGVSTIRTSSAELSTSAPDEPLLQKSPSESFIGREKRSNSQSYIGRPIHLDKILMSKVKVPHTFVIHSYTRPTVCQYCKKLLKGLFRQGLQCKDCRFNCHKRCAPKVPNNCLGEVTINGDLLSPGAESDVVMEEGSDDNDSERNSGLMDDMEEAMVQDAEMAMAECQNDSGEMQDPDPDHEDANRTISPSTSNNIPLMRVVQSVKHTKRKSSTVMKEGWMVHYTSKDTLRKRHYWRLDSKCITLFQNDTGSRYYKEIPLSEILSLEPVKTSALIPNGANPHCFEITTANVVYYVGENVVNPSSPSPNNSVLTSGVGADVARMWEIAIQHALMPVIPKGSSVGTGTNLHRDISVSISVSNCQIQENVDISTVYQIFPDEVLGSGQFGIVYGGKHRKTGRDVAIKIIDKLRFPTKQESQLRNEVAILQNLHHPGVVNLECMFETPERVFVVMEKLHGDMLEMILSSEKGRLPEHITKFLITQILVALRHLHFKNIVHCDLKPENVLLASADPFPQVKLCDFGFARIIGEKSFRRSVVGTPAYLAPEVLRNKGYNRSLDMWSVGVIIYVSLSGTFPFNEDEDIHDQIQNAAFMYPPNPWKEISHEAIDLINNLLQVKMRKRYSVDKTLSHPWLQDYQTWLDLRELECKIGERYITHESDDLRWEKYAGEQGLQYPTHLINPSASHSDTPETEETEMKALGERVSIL
Chain of Cyclin-dependent kinase 8 (Homo sapiens) (P49336 whole entry, the tested form may be a part): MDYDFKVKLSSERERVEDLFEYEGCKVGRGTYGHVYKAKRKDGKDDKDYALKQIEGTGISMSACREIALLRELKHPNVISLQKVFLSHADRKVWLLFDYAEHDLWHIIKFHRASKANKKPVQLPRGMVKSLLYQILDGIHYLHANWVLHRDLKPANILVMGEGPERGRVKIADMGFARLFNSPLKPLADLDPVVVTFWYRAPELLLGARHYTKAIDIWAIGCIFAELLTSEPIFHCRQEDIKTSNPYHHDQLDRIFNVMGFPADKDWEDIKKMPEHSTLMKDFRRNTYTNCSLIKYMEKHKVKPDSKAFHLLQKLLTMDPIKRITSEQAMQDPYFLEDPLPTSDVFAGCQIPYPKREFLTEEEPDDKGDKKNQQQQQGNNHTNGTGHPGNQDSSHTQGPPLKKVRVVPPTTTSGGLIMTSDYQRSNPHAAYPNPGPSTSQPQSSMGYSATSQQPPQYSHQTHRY
Chain of Phosphatidylinositol 4,5-bisphosphate 3-kinase catalytic subunit beta isoform (Homo sapiens) (P42338 whole entry, looked up, the tested form may be a part, canonical isoform): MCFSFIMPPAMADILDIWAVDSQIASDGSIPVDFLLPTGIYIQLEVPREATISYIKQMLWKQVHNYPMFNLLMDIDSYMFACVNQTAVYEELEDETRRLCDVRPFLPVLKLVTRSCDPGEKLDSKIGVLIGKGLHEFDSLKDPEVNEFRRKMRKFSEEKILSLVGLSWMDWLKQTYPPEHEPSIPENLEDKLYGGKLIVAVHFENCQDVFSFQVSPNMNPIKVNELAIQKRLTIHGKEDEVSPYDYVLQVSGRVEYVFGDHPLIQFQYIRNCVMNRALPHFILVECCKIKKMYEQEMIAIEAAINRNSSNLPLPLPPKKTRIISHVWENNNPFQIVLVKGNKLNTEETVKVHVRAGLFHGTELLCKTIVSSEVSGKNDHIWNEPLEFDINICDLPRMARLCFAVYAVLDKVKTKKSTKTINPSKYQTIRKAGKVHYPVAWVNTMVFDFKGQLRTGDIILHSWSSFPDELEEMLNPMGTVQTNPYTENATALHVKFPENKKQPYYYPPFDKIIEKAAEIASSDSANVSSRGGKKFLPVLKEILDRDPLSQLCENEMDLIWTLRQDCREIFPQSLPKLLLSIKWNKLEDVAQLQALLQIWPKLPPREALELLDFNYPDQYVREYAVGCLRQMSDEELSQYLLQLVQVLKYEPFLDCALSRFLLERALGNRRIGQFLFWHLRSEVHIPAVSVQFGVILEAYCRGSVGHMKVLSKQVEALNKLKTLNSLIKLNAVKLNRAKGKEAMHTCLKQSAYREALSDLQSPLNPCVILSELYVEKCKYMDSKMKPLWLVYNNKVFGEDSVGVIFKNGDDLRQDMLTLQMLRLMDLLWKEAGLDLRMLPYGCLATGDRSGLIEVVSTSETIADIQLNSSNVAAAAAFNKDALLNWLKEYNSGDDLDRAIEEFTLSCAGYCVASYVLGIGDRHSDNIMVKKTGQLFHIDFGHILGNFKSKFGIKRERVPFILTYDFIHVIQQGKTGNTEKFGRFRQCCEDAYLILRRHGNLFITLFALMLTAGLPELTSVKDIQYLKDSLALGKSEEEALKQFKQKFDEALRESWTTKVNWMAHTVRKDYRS
Chain of Calcium/calmodulin-dependent protein kinase type IV (Homo sapiens) (Q16566 whole entry, the tested form may be a part, canonical isoform): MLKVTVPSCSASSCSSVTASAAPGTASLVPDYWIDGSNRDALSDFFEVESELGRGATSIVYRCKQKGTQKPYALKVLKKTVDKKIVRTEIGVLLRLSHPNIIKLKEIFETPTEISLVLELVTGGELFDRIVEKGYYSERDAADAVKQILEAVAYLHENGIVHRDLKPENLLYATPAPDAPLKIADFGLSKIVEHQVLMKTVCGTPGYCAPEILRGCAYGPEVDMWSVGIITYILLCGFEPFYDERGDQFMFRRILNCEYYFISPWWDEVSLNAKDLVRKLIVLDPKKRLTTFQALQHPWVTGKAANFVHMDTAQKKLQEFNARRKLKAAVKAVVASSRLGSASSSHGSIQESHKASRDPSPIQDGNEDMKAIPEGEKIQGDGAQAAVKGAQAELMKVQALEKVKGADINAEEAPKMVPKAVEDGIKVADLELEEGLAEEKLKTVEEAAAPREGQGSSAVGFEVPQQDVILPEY

With `Cc1ccc(NC(=O)c2ccc(CN(CCN(C)C)C(=O)c3cccnc3)cc2)cc1Nc1nccc(-c2cccnc2)n1`, the Activity in series [1] turned out to be 91%; in series [2], 90%; in series [3], 80%; in [4] it was 86%; in [5], 91%; in series [7] it was 94%. The Activity in series [8] was determined as 6.8%; in series [9], 100%; in [10], 98%; in series [11], 100%; in [12], 100%; in series [14], 75%. Further, the Activity in series [15] came out at 100%; in series [16] it was 87%; in [17], 99%; in series [18] it was 100%; in [19], 92%. The same compound came in with an MRT last in series [6] of 3.33 h. Moreover, in the series on EOL1, the inhibition in vivo at 50 mg/kg/day worked out at 95.4%. In series [13], the inhibition entry is “Active”. Also, the Tmax in series [20] is 1.5 h.
